# Shown are actives, neighbours in structure and some others; about 3.4% of the full set was active somewhere.
# SF1 activator: activators of human nuclear receptor SF-1 | CHO-K1 Gal4-SF-1 LBD luciferase reporter; % increase over DMSO SF-1-specific signal | Q13285 | activation, % at 10 µM | 1.9% of 65,000 active;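 active = activation above the mean activation of all tested compounds plus 3 SD, cut at about 50% in these data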
#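 Test system: transient Gal4-SF-1 LBD reporter, CHO-K1; Amount: 4,000 CHO-K1 cells per well; Doses: 10 µM only; Timing: compound exposure 20 h at 37 °C; Signal: luciferase light emission; Read-out basis: percent activation relative to DMSO median and mock-transfected background; Control set: DMSO negative control and −SF1 background wells; Replicates: one test per compound.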
# JNK3 inh: JNK3 (human) kinase inhibition | inhibition, % at 8 µM | AID 746 | purified JNK3 kinase activity, HTS | P53779 | 0.61% of 60,000 active; in the data active = inhibition above about 17%;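 note: 0% = DMSO and 100% = reference inhibitor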
# Hsp90 inh: displaces geldanamycin probe from tumor Hsp90. P07900. NCI-N417 lysate Hsp90, Cy3B-geldanamycin FP displacement. inhibition, % at 30 µM. 0.35% of 64,000 active. AID 429;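 active = inhibition above 50%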;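 note: 0% = tracer plus lysate wells and 100% = tracer alone without lysate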
# DUSP1 inh: blocks human MKP-1 phosphatase activity; 0.15% of 65,000 active; recombinant MKP-1, OMFP hydrolysis fluorescence; inhibition, %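 (compounds tested at a single concentration somewhere between 10 and 100 µM)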; P28562;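 active = inhibition above about 50%, limit read from the data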;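 note: 0% = DMSO max control wells and 100% = wells with enzyme stopped by NaOH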
# Cdc25B block: inhibitors of human Cdc25B phosphatase | P30305 | recombinant Cdc25B, OMFP fluorescence Ex485/Em525 | inhibition, %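 (compounds tested at 10 µM final in the well)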 | 0.1% of 65,000 active; in the data active = inhibition above about 50%
# Target sequence (P30305 whole entry, looked up): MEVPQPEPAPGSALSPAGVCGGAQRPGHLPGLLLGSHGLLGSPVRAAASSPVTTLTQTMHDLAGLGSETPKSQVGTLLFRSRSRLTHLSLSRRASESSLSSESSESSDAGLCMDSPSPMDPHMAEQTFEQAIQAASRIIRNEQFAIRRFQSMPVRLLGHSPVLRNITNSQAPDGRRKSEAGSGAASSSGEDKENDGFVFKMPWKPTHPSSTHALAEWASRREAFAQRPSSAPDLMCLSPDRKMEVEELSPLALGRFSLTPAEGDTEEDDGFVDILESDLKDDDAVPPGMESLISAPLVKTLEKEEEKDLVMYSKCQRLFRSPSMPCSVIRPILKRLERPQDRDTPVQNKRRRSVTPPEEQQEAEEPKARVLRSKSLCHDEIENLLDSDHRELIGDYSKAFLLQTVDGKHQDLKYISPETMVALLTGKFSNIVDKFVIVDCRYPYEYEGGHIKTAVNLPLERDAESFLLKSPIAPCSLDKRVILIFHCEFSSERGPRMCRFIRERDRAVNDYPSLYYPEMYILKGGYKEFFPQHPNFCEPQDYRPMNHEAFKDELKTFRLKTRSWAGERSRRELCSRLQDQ
# RORA act: RORA (human) activation; 1.5% of 65,000 active; activation, % at 10 µM; CHO-K1 Gal4-RORA LBD luciferase reporter, luminescence; percent increase over mock-subtracted basal signal;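 active = activation above the mean of all tested compounds plus 3 SD, cut at about 49% in these data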;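 note: 0% = DMSO-treated RORA cells and 100% = added signal equal to DMSO minus mock-transfected cells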
# * marks the source's active call; other numbers are inactive results; . = not tested or not shown.
SMILES,SF1 activator,JNK3 inh,Hsp90 inh,DUSP1 inh,Cdc25B block,RORA act
CCOc1ccc(OCC)c(NC(=O)CSc2nc3c(c(=O)n(C)c(=O)n3C)n2C(C)C)c1,101*,5,2,-9,-16,17
COc1cc(OC)cc(C(=O)NCCN2CCOCC2)c1,-5,7,2,0,-7,7
COc1ccc(C2=NOC(CN3C(=O)c4ccccc4S3(=O)=O)C2)cc1 (configuration not stated),67*,6,-5,1,4,35
COc1cc(NCCCC(C)=NO)c2nccc(Cl)c2c1,.,.,1,.,.,.
CCOc1ccccc1NC(=O)Cn1nnc(-c2ccc(OCC)c(OCC)c2)n1,-13,8,0,29,10,-9
Cc1ccc(CNC(=O)CSc2ncccn2)cc1,10,.,-3,6,7,12
CCOc1ccc(CCNC(=O)CCN2C(=O)COc3ccccc32)cc1OCC,-16,0,-3,16,-4,2
N#CC1=C(N)SC(N)=C(C#N)C1CCC1CCCCC1,-11,-6,-5,21,3,16
Cc1ccc(-c2noc(CSc3nc(N)cc(N)n3)n2)cc1,61*,-2,-1,7,1,58*
O=C(NCc1ccco1)c1ccc(Br)s1,0,5,.,-4,-2,14
CC(=O)c1cccc(NC(=O)NCc2ccccn2)c1,56*,6,-5,-3,-8,22
CC1CCN(c2ccc(NC(=O)c3cccnc3)cc2)CC1,59*,-2,-6,-2,-8,48
O=C(Nc1ccc(Br)cn1)c1ccc2nccnc2c1,69*,4,-2,-20,0,44
Cc1ccc(-n2ncc3c(N4CCCC4)ncnc32)c(C)c1,66*,-10,1,-12,0,29
COc1ccc(-c2nnc(SCC(=O)c3cccs3)o2)cc1,42,.,.,3,-5,50*
CN1C(=O)C2(C(C#N)=C(N)Oc3c2oc(CO)cc3=O)c2ccccc21 (configuration not stated),17,-5,-17,2,-6,15
COC(=O)c1ccc(CN2CCN(Cc3ccc(C(=O)OC)o3)CC2)o1,-5,-2,-3,6,-8,-4
CCC(C)NC(=O)c1cc(-c2ccc(OC)cc2)on1 (configuration not stated),43,.,2,-11,-7,60*
Cc1nc2ccccc2c(=O)n1/N=C/c1ccc(N(C)C)cc1,18,-4,0,14,-9,19
Cc1ccccc1Nc1ncnc2c1cnn2-c1ccccc1,34,8,0,1,-10,38
COCCn1c(SCc2nc3ccccc3s2)nc2ccccc21,50*,1,-4,16,4,44
COc1ccc2c(c1OC)C(=O)N(c1cccc(C(F)(F)F)c1)C2,59*,4,0,-26,-7,30
Cc1cc(N2CCCCC2)n2ncc(-c3ccc(Cl)cc3)c2n1,62*,-2,1,13,-7,87*
CC(=NC1CCCCC1)C1=C(O)c2ccccc2C1=O,24,15,-9,6,-2,88*
Cn1c(CN2CCCCC2)nc2cc(NC(=O)c3ccccc3)ccc21,15,-12,-4,3,-8,13
SMILES,SF1 activator,JNK3 inh,Hsp90 inh,DUSP1 inh,Cdc25B block,RORA act
CCCn1nnc(NC(=O)c2cccc(OCC(C)C)c2)n1,4,.,.,12,6,12
O=C(Nc1cccc2cccnc12)c1sc2cc(Cl)ccc2c1Cl,.,.,-2,.,.,.
CCN(CC)C(=O)c1cc2c(=O)n3cccc(C)c3nc2n1C,-7,6,-2,15,74*,5
COc1ccc2nc(-c3ccccc3)[nH]c2c1,5,-2,0,-4,1,0
CCn1c(CNC(=O)c2ccc(OC)c(OC)c2)nnc1SCC(=O)c1ccc(OC)cc1,0,2,-9,9,-12,7
O=C(CSc1nnc(-c2cccs2)o1)c1cccs1,98*,4,-1,0,0,27
CC(OC(=O)c1cccs1)C(=O)NCc1cccs1 (configuration not stated),8,5,92*,29,4,-11
O=C(Nc1ccc(O)cc1)c1cc2n(n1)C(C(F)(F)F)CC(c1ccco1)N2 (configuration not stated),40,1,-5,14,-8,23

# Source: PubChem
